Data set [1] in a line: Lipophilicity, log D of the compound at pH 7.4. It is filed as physicochemical. As to conditions: buffer.
Data set [2] addresses Sphingosine 1-phosphate receptor 1 (Homo sapiens, UniProt P21453). Put plainly: Antagonist activity against human S1P1 receptor expressed in human U2OS cells co-expressing GFP assessed as inhibition of S1P-induced receptor translocation. In kind it is cell-based. The essentials:
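Cellular S1P1 translocation (internalization) assay with antagonist; EC50 reported as mean of at least three separate determinations ± standard deviation.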

Data set [3] addresses Cytochrome P450 2D6 (Homo sapiens, UniProt P10635). Put plainly: Inhibition of CYP2D6 in human liver microsomes incubated for 5 mins in presence of NADPH and specific substrates by LC/MS/MS method. It is filed as ADME.
For data set [4], the target named is Cytochrome P450 2C19 (Homo sapiens, UniProt P33261). Nature of the data set: Inhibition of CYP2C19 in human liver microsomes incubated for 5 mins in presence of NADPH and specific substrates by LC/MS/MS method. In kind it is ADME. (Microsomes from liver hold many membrane-bound enzymes, among them those of drug oxidation.)
The target in data set [5] is T1, Cytochrome P450 3A4 (Homo sapiens, UniProt P08684). Nature of the data set: Inhibition of CYP3A4 in human liver microsomes incubated for 5 mins in presence of NADPH and specific substrates by LC/MS/MS method. In kind it is ADME.
Data set [6] deals with T2, Cytochrome P450 3A5 (Homo sapiens, UniProt P20815). Nature of the data set: Inhibition of CYP3A5 in human liver microsomes incubated for 5 mins in presence of NADPH and specific substrates by LC/MS/MS method. In kind it is ADME.
In data set [7] the target is T3, Nuclear receptor subfamily 1 group I member 2 (Homo sapiens, UniProt O75469).
T3 sequence (O75469 whole entry): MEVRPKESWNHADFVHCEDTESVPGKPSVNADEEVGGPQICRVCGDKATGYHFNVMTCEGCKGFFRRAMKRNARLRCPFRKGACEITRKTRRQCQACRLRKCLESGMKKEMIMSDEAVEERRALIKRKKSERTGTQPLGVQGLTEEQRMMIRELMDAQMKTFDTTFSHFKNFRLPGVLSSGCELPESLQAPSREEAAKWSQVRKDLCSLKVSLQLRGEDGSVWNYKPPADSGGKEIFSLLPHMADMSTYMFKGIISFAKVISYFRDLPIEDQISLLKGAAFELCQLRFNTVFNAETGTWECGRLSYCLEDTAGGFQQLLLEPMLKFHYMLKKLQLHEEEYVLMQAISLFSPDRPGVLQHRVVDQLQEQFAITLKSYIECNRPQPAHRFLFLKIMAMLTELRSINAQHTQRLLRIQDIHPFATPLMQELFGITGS
Put plainly: Activation of human PXR expressed in human HepG2 cells co-expressing CYP3A4 assessed as CYP3A4 activation at 10 uM by luciferase reporter gene assay relative to rifampicin. It is filed as ADME, cell-based. The note with it: hepg2, 10 µM. In a few lines:
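Single-concentration PXR reporter gene screen, compound at 10 μM; activation expressed as a percentage of the response to rifampicin, also at 10 μM.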
In general terms: A reporter such as luciferase makes a cellular process visible.

The target in data set [8] is T1, Cytochrome P450 3A4. Nature of the data set: Induction of CYP3A4 activation in human hepatocytes at 10 uM incubated for 48 hrs using testosterone substrate relative to rifampicin. In kind it is ADME, cell-based, Hepatocyte. In a few lines:
(§1)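 Human hepatocyte CYP3A induction, testosterone probe with 6-β-hydroxytestosterone as marker; activity expressed as % of the rifampicin response; hepatocytes from two donors tested.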

The target in data set [9] is T2, Cytochrome P450 3A5. Nature of the data set: Induction of CYP3A5 activation in human hepatocytes at 10 uM incubated for 48 hrs using testosterone substrate relative to rifampicin. It is filed as ADME, cell-based, Hepatocyte. In a few lines: as §1
Data set [10] relates to Mus musculus. Put plainly: Inhibition of FGF-S1P-stimulated angiogenesis in 129s1/SvImJ mouse assessed as reduction in hemoglobin level at 10 mg/kg, po administered once-daily for 4 days by spectrophotometry based matrigel plug angiogenesis assay. In kind it is functional, organism-based. In a few lines:
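Matrigel (0.5 mL) with 2 µg/mL β-FGF and 1 µM S1P injected subcutaneously in the ventral region of female 129s1/SvImJ mice. Oral dosing at 10 mg/kg once daily on days 5-8 post-implant (5 per cohort); vehicle 0.5% HPMC, 0.1% Tween 80. Controls also include Matrigel without factors. Hemoglobin per gram of plug gel quantified.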

A short description of data set [11]: Aqueous equilibrium solubility in pH 7.4 phosphate buffer incubated for 24 hrs by HPLC-UV and MS method. In kind it is physicochemical.
Data set [12] is described as follows: Unbound fraction in mouse plasma at 10 uM by LCMS/MS detection based equilibrium dialysis method. In kind it is ADME, cell-free.
Data set [13] can be described thus: Unbound fraction in rat plasma at 10 uM by LCMS/MS detection based equilibrium dialysis method. It is filed as ADME, cell-free. A general note: Equilibrium dialysis compares concentrations on both sides of a semipermeable membrane.
Data set [14] is described as follows: Unbound fraction in dog plasma at 10 uM by LCMS/MS detection based equilibrium dialysis method. It is filed as ADME, cell-free, Canis lupus familiaris.
Data set [15] is described as follows: Unbound fraction in human plasma at 10 uM by LCMS/MS detection based equilibrium dialysis method. In kind it is ADME, cell-free.
Data set [16] is described as follows: Intrinsic clearance in mouse hepatocytes assessed per 10^6 cells at 1 uM after 0.5 to 120 mins by LCMS/MS method. It is filed as ADME, cell-based, Hepatocyte. The note with it: read-out: CLH.
Data set [17] in a line: Intrinsic clearance in rat hepatocytes assessed per 10^6 cells at 1 uM after 0.5 to 120 mins by LCMS/MS method. As to conditions: read-out: CLH. It is filed as ADME, cell-based, Hepatocyte.
A short description of data set [18]: Intrinsic clearance in dog hepatocytes assessed per 10^6 cells at 1 uM after 0.5 to 120 mins by LCMS/MS method. As to conditions: read-out: CLH. It is filed as ADME, cell-based, Canis lupus familiaris, Hepatocyte.
A short description of data set [19]: Intrinsic clearance in human hepatocytes assessed per 10^6 cells at 1 uM after 0.5 to 120 mins by LCMS/MS method. In kind it is ADME, cell-based, Hepatocyte. As to conditions: read-out: CLH.
The target in data set [20] is T4, Cytochrome P450 1A2 (Homo sapiens, UniProt P05177).
T4 sequence (P05177 whole entry): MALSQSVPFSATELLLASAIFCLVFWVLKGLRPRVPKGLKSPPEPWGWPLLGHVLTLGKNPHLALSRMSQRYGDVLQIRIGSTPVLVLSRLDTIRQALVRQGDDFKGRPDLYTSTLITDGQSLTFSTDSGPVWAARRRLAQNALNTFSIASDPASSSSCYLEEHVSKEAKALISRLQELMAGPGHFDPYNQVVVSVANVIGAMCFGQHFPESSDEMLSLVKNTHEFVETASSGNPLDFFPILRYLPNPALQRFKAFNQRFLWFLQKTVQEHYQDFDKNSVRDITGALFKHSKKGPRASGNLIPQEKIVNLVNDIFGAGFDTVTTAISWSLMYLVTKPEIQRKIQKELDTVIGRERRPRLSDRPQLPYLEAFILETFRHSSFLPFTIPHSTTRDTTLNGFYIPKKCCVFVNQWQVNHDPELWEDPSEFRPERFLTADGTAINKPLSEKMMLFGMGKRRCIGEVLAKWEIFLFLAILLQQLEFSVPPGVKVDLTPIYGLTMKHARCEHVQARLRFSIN
Put plainly: Inhibition of CYP1A2 in human liver microsomes incubated for 5 mins in presence of NADPH and specific substrates by LC/MS/MS method. In kind it is ADME.

Data set [21] deals with Cytochrome P450 2C9 (Homo sapiens, UniProt P11712). Nature of the data set: Inhibition of CYP2C9 in human liver microsomes incubated for 5 mins in presence of NADPH and specific substrates by LC/MS/MS method. In kind it is ADME.
A short description of data set [22]: Cmax in Han Wistar rat at 10 mg/kg, po by LCMS/MS method. It is filed as ADME, organism-based. Also on record: dose 10 mg/kg, route oral. The note with it: in vivo.
The nature of data set [23]: Oral bioavailability in Han Wistar rat at 10 mg/kg by LCMS/MS method. In kind it is ADME, organism-based. As to conditions: in vivo.
Data set [24] can be described thus: Half life in Han Wistar rat at 3 mg/kg, iv by LCMS/MS method. It is filed as ADME, organism-based. As to conditions: in vivo.

In brackets after ≈: the same amount, converted by molar mass. Activity calls are given as the source filed them. The rule behind the calls is not given here.

As a reminder, the logD is lipophilicity at a set pH, counting ionised and neutral species. A higher logD goes with a more lipophilic compound. By EC50 is commonly meant the concentration at which the effect is half-maximal. One may read the IC50 as the point on the concentration scale where inhibition reaches its midpoint. Usually solubility (thermodynamic) stands for the concentration in solution at equilibrium with solid. Broadly, the fraction unbound is free concentration divided by total concentration. Low readings indicate extensive binding, high ones weak binding. For orientation: Cmax means the highest concentration seen after dosing. As a reminder, the bioavailability is dose-corrected exposure relative to a reference, in per cent. Low values mean poor availability, high ones good availability. Broadly, the half-life is the time in which the quantity being followed falls by half. A low value points to rapid decline.

T2 sequence (P20815 whole entry): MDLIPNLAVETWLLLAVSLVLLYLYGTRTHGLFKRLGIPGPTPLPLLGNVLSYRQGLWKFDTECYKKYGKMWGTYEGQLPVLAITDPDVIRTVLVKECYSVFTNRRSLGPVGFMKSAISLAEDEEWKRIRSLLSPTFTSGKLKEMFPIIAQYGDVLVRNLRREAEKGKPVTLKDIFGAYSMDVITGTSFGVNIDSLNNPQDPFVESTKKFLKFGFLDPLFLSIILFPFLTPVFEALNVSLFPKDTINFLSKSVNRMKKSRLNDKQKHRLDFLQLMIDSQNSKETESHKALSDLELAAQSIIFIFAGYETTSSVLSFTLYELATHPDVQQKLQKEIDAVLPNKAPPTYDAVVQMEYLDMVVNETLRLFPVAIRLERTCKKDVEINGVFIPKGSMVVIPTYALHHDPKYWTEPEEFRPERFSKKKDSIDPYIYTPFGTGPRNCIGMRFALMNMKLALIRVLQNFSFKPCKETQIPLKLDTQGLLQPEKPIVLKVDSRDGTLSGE
T1 sequence (P08684 whole entry): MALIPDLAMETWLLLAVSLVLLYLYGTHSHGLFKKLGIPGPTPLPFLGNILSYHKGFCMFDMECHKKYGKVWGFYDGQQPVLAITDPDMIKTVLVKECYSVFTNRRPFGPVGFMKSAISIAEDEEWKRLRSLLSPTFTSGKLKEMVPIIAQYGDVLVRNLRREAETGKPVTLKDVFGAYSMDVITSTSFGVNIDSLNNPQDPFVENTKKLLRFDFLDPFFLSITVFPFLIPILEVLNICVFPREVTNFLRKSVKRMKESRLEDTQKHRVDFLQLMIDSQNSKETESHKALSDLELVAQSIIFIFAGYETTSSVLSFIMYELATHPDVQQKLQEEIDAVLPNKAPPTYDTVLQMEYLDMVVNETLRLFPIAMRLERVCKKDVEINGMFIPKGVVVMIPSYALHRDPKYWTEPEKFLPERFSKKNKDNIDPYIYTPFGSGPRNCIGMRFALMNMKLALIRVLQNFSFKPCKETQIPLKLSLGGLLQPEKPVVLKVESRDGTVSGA
Chain of Sphingosine 1-phosphate receptor 1 (P21453 whole entry): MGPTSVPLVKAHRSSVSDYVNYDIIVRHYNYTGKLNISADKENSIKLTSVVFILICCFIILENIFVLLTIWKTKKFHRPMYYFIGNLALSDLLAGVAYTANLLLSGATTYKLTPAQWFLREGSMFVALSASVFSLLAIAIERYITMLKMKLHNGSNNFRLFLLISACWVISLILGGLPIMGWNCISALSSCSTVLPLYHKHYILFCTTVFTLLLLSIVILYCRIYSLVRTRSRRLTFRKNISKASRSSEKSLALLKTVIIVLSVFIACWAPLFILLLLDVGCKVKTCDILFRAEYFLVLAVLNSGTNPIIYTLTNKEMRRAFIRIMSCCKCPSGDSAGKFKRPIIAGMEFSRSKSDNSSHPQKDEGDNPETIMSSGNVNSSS
Chain of Cytochrome P450 2D6 (P10635 whole entry): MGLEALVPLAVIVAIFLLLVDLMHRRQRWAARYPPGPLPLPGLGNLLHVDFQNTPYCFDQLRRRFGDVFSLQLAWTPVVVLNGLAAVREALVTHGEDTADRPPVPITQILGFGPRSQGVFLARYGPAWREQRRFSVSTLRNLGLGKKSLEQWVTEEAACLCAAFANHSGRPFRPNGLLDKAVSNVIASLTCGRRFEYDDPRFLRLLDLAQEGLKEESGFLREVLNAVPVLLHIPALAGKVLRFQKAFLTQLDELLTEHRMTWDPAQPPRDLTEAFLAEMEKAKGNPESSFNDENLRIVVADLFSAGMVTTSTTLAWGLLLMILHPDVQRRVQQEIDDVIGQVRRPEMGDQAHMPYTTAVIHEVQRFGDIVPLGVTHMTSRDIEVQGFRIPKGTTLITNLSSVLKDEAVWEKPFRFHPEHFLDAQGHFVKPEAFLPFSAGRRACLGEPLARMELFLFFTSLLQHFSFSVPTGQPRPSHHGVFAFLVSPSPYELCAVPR
Chain of Cytochrome P450 2C9 (P11712 whole entry): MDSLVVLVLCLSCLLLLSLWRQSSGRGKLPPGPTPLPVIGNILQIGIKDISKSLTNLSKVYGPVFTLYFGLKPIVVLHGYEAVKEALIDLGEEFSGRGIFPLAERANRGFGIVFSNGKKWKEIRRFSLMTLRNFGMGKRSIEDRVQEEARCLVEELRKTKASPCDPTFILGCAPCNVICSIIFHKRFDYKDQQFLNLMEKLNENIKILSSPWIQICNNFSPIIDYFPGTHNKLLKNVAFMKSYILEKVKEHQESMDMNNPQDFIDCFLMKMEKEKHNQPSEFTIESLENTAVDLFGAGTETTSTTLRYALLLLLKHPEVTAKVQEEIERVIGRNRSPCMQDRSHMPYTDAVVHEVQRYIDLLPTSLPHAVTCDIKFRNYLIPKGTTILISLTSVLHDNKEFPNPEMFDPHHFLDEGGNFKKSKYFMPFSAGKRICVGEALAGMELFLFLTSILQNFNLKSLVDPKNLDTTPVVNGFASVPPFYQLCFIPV
Chain of Cytochrome P450 2C19 (P33261 whole entry): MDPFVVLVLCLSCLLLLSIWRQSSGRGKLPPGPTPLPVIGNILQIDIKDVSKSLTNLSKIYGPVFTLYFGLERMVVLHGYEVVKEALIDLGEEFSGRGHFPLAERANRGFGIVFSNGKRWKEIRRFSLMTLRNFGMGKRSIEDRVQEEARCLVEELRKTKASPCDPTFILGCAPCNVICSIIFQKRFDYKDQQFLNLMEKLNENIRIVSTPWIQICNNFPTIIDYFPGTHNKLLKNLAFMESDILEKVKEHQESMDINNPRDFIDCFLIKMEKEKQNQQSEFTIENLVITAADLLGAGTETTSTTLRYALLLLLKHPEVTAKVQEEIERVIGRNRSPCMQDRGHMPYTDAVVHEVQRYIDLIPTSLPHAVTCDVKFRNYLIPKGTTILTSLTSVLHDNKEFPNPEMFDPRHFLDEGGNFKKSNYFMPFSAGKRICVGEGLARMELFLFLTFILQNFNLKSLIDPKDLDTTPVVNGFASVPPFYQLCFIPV

`CCn1c([C@@H](C)NS(=O)(=O)c2ccc(C#N)nc2)nc2cnc(C3CC3)cc21` came in with a logD in [1] of 1.6. In addition, the EC50 in [2] was 4 nM. Moreover, the IC50 in [3], in [4], in [5], in data set [6], in [20] and in data set [21] was above 20 µM in each case. Further, the Activity in data set [7] was 20%; in data set [8], below 40%; in data set [9], below 40%. Also, the inhibition entry in data set [10] was “Active”. The same compound had a thermodynamic solubility at 24 h in [11] above 1000 µM. The free fraction (fraction unbound) at 10 µM in data set [12] stood at 0.41; in [13], 0.18; in data set [14], 0.5; in data set [15] it was 0.19. In addition, the hepatocyte CLint at 1 µM was 2.5 µL/min/1e6 cells in data set [16], 3.9 µL/min/1e6 cells in data set [17], 1.7 µL/min/1e6 cells in [18] and 0.2 µL/min/1e6 cells in data set [19]. Also, the peak level in [22] (Cmax) was 21.7 µM. Also, the bioavailability in data set [23] was 93%.

For `CCn1c([C@@H](C)NS(=O)(=O)c2ccc(C#N)nc2)nc2cnc(C(F)(F)F)cc21`, the logD in [1] is 1.3. Further, in data set [2], the 50% effective concentration (EC50) turned out to be 7 nM. Besides, the IC50 in data set [3], in data set [4], in [5], in data set [6], in data set [20] and in data set [21] was above 20 µM each time. The Activity is 15% in data set [7], below 40% in [8] and below 40% in [9]. In addition, the inhibition entry in data set [10] was “Active”. Further, the thermodynamic solubility at 24 h in data set [11] was 765 µM (≈ 325 µg/mL). The fraction unbound at 10 µM was 0.53 in [12], 0.32 in [13], 0.36 in [14] and 0.24 in data set [15]. Also, the hepatocyte CLint at 1 µM in data set [16] came to 0.3 µL/min/1e6 cells; in data set [17], 2.1 µL/min/1e6 cells; in data set [18], 2.4 µL/min/1e6 cells; in data set [19] it was 1.2 µL/min/1e6 cells. The compound further gave a half-life in data set [24] of 144 min. This compound also registered a Cmax in data set [22] of 13.3 µM. Also, the bioavailability in data set [23] worked out at 87%.
